Experimental data from ChEMBL document CHEMBL1140136, “Structural modifications of N-(1,2,3,4-tetrahydronaphthalen-1-yl)-4-aryl-1-piperazinehexanamides: influence on lipophilicity and 5-HT7 receptor activity. Part III” (J Med Chem, 2008).
Calls of active or inactive are those of the source. The rule behind the calls is not given here.

Assays:
[1] = target: 5-hydroxytryptamine receptor 7 (Rattus norvegicus, UniProt P32305); assay: Displacement of [3H]LSD from rat cloned 5HT7 receptor expressed in HEK293 cells; assay type: cell-based
Sequence of 5-hydroxytryptamine receptor 7 (Rattus norvegicus, UniProt P32305) (P32305 whole entry): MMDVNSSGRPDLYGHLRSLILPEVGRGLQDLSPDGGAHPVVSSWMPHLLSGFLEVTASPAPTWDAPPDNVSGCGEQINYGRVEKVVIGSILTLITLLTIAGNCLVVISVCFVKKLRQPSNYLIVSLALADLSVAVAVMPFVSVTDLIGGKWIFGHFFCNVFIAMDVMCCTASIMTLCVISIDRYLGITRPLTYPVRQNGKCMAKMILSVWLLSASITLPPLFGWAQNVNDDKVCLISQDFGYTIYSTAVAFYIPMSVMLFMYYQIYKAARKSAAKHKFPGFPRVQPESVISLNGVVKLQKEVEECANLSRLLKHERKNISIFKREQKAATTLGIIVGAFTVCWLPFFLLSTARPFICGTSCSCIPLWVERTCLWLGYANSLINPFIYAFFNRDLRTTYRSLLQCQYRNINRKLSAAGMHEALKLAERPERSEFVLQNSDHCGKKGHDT
Method in brief: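 Rat recombinant 5-HT7 membranes (30 µg) from HEK-293 cells, with 2.5 nM [3H]-LSD and 6-9 compound concentrations. Incubated 60 min at 37 °C in 50 mM Tris, 10 mM MgCl2, 0.5 mM EDTA, pH 7.4, then filtered. Nonspecific binding with 10 µM 5-CT. Ki via Cheng-Prusoff; three experiments in triplicate.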

[2] = target: T1, 5-hydroxytryptamine receptor 1A (Homo sapiens, UniProt P08908); assay: Displacement of [3H]8-OH-DPAT from human cloned 5HT1A receptor expressed in HEK293 cells; assay type: cell-based
T1 sequence (P08908 whole entry): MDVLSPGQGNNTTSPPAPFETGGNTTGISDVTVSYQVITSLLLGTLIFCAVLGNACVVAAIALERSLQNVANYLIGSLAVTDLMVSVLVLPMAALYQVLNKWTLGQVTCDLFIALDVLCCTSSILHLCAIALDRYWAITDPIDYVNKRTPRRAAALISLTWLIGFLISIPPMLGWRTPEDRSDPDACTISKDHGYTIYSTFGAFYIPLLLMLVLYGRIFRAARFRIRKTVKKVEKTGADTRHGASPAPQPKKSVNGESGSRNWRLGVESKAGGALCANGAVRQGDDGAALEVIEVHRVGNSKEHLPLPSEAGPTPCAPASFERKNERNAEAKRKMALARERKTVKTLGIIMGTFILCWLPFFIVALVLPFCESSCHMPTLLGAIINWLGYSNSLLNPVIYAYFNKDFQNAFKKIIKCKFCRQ
Method in brief: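 Membranes (40 µg) from HEK-293 cells stably expressing human 5-HT1A, with 1.0 nM [3H]-8-OH-DPAT and compound (0.1 nM-10 µM). Incubated 120 min at 37 °C in 50 mM Tris-HCl pH 7.4, 5 mM MgSO4, then filtered. Nonspecific binding with 10 µM 5-HT. Ki by nonlinear fit and Cheng-Prusoff; three experiments in triplicate.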

[3] = target: D(2) dopamine receptor (Homo sapiens, UniProt P14416); assay: Displacement of [3H]spiroperidol from human cloned dopamine D2L receptor expressed in rat C6 cells; assay type: cell-based
Sequence of D(2) dopamine receptor (P14416 whole entry): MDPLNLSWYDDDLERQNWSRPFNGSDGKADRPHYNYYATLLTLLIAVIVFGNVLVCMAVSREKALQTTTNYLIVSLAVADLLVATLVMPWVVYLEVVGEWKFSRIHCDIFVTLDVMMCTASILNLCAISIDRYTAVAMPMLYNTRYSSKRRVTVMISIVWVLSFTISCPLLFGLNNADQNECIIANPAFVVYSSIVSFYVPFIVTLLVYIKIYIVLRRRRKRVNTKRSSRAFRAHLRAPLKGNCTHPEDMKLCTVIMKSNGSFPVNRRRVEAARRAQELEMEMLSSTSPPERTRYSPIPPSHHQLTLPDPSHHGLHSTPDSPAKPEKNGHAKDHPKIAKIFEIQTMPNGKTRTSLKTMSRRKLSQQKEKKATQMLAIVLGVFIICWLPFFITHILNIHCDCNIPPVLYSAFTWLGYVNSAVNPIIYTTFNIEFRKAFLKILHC

[4] = Elimination half life in CD1 albino mouse brain at 10 mg/kg, ip; assay type: ADME, organism-based; design: dose 10 mg/kg, route intraperitoneal; settings: read-out: beta t1/2
Method in brief: (§1)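 Male CD1 albino mice (25-30 g), 10 mg/kg i.p., 3 mice per time point. Brains were removed, blotted, frozen, homogenized in water (1 g/10 mL) and extracted twice with hexane/isoamyl alcohol. Parent and 1-arylpiperazine metabolite were measured by RP-HPLC-UV at 230 nm. LLOQ about 0.1 µg/g; no residual-blood correction. Cmax read directly, AUC by linear trapezoidal rule, t1/2 by noncompartmental analysis.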

[5] = Cmax in CD1 albino mouse brain at 10 mg/kg, ip after 120 mins; assay type: ADME, organism-based; design: dose 10 mg/kg, route intraperitoneal; method in brief: as §1
[6] = tested on: Mus musculus; assay: AUC in CD1 albino mouse brain at 10 mg/kg, ip; assay type: ADME, organism-based; design: dose 10 mg/kg, route intraperitoneal; settings: in vivo; method in brief: as §1
[7] = target: 5-hydroxytryptamine receptor 7 (Rattus norvegicus) (UniProt P32305); assay: Displacement of [3H]LSD from rat cloned 5HT7 receptor expressed in HEK293 cells at […]; assay type: cell-based
Sequence of 5-hydroxytryptamine receptor 7 (Rattus norvegicus) (P32305 whole entry): as the sequence (P32305 whole entry) above

[8] = target: 5-hydroxytryptamine receptor 7 (Cavia porcellus) (UniProt P50407); assay: Agonist activity at 5HT7 receptor assessed as relaxation of substance P-induced Dunkin-Hartley guinea pig ileum contraction at 2 mM; assay type: functional, tissue-based
Sequence of 5-hydroxytryptamine receptor 7 (Cavia porcellus) (P50407 whole entry): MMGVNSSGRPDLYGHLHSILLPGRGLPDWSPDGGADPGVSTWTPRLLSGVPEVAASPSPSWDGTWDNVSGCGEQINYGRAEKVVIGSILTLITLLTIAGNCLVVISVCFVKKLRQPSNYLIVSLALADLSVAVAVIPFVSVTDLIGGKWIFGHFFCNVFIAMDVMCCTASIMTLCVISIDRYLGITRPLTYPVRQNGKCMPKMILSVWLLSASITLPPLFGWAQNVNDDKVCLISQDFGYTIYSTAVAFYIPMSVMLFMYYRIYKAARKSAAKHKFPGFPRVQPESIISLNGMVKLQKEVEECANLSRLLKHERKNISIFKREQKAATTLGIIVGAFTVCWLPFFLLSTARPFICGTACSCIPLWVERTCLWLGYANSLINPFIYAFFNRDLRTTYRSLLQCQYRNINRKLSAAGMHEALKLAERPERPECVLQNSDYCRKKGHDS
Method in brief: (§2)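 Guinea pig ileum was contracted by 100 nM substance P in Krebs-Henseleit with atropine, ketanserin and pyrilamine (1 µM each). Agonist tests were repeated after 5-HT7 desensitization: 60 min equilibration with 3 µM 5-CT, bath changed every 15 min. Relaxation was scored at single test concentrations as % reduction in contraction height.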

[9] = target: 5-hydroxytryptamine receptor 7 (Cavia porcellus) (UniProt P50407); assay: Agonist activity at 5HT7 receptor assessed as relaxation of substance P-induced Dunkin-Hartley guinea pig ileum contraction at 3 mM; assay type: functional, tissue-based; method in brief: as §2
[10] = target: 5-hydroxytryptamine receptor 7 (Cavia porcellus) (UniProt P50407); assay: Agonist activity at 5HT7 receptor assessed as relaxation of substance P-induced Dunkin-Hartley guinea pig ileum contraction at 1 mM; assay type: functional, tissue-based; method in brief: as §2
[11] = target: T2, 5-hydroxytryptamine receptor 7 (Cavia porcellus, UniProt P50407); assay: Agonist activity at 5HT7 receptor assessed as relaxation of substance P-induced Dunkin-Hartley guinea pig ileum contraction; assay type: functional, tissue-based
T2 sequence (P50407 whole entry): as above
Method in brief: (§3)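 Male Dunkin-Hartley guinea pigs (300-350 g); 3 cm proximal ileum segments were held under 1.0 g tension in Krebs-Henseleit at 37 °C, gassed with 95% O2/5% CO2. The bath contained 1 µM atropine, ketanserin and pyrilamine. Compound (0.001-10 µM) or the 5-CT reference was added 5 min before 100 nM substance P, giving noncumulative curves. Read-out was % reduction of contraction height; EC50 by nonlinear fitting.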

[12] = Cmax in CD1 albino mouse plasma at 10 mg/kg, ip after 30 mins; assay type: ADME, organism-based; design: dose 10 mg/kg, route intraperitoneal
Method in brief: (§4)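 Male CD1 mice (25-30 g) received 10 mg/kg ip, with 3 mice per time point. Heparinized trunk blood gave plasma; brain was homogenized in water (1 g/10 mL). Samples were extracted with hexane/isoamyl alcohol and assayed by RP-HPLC-UV at 230 nm with an internal standard. Quantification limits were 0.1 µg/mL plasma and 0.1 µg/g brain. Cmax and its time were read from the data.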

[13] = organism: Mus musculus; assay: Ratio of plasma AUC to brain AUC in CD1 albino mouse; assay type: ADME, organism-based; settings: in vivo
Method in brief: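 Male CD1 mice (25-30 g) were dosed at 10 mg/kg ip, 3 per time point. Trunk blood plasma and brain homogenate were extracted with hexane/isoamyl alcohol and analysed by RP-HPLC-UV at 230 nm. Quantification limit was ~0.1 µg/mL or µg/g. AUC was calculated by the linear trapezoidal rule, noncompartmental, extrapolated to infinity where possible.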

[14] = Cmax in CD1 albino mouse brain at 10 mg/kg, ip after 30 mins; assay type: ADME, organism-based; design: dose 10 mg/kg, route intraperitoneal; method in brief: as §4
[15] = target: 5-hydroxytryptamine receptor 7 (Cavia porcellus) (UniProt P50407); assay: Agonist activity at 5HT7 receptor assessed as relaxation of substance P-induced Dunkin-Hartley guinea pig ileum contraction relative to 5-carboxamidotryptamine; assay type: functional, tissue-based; design: scale not given: the % may be the effect or the level left; method in brief: as §3
[16] = Elimination half life in CD1 albino mouse plasma at 10 mg/kg, ip; settings: read-out: beta t1/2
[17] = tested on: Mus musculus; assay: Volume of distribution in CD1 albino mouse plasma at 10 mg/kg, ip; settings: in vivo
[18] = Cmax in CD1 albino mouse brain at 10 mg/kg, ip after 60 mins; assay type: ADME, organism-based; design: dose 10 mg/kg, route intraperitoneal; method in brief: as §1
[19] = Selectivity for rat cloned 5HT7 over human cloned 5HT1A
[20] = Selectivity for rat cloned 5HT7 over human cloned dopamine D2
[21] = target: T2, 5-hydroxytryptamine receptor 7; assay: Antagonist activity at 5HT7 receptor assessed as inhibition of 2-[6-[4-(2-Diphenyl)-1-piperazinyl]-1-oxohexyl]-1,2,3,4-tetrahydroisoquinoline mediated relaxation of substance P-induced Dunkin-Hartley guinea pig ileum contraction; assay type: functional, tissue-based; settings: read-out: pA2 (converted)
Method in brief: (§5)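 Male Dunkin-Hartley guinea pigs (300-350 g); whole proximal ileal segments (~3 cm) held under 1.0 g tension in Krebs-Henseleit, 95% O2/5% CO2, 37 °C. Bath contained 1 µM atropine, ketanserin and pyrilamine. Contraction evoked by 100 nM substance P; agonist added 5 min before; selective 5-HT7 antagonist at 0.1-3 µM; isometric tension relaxation, noncumulative curves.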

[22] = target: T2, 5-hydroxytryptamine receptor 7; assay: Antagonist activity at 5HT7 receptor assessed as inhibition of 4-(2-Diphenyl)-N-(4-pyridinylmethyl)-1-piperazinehexanamide mediated relaxation of substance P-induced Dunkin-Hartley guinea pig ileum contraction; assay type: functional, tissue-based; settings: read-out: pA2 (converted); method in brief: as §5
[23] = target: T2, 5-hydroxytryptamine receptor 7; assay: Antagonist activity at 5HT7 receptor assessed as inhibition of N-(4-Cyanophenylmethyl)-4-(2-diphenyl)-1-piperazinehexanamide mediated relaxation of substance P-induced Dunkin-Hartley guinea pig ileum contraction; assay type: functional, tissue-based; settings: read-out: pA2 (converted); method in brief: as §5

COc1ccccc1N1CCN(CCCCCC(=O)NCc2ccccc2)CC1
Ki [1]: 224 nM
Ki [2]: 13 nM
Ki [3]: 226 nM

COc1ccccc1N1CCN(CCCCCC(=O)N2Cc3ccccc3C2)CC1
Ki [1]: 179 nM
Ki [2]: 3.2 nM
Ki [3]: 730 nM

c1ccc(-c2ccccc2N2CCNCC2)cc1
half-life [4]: 1.45 h
Cmax [5]: 410 ng/g
AUC [6]: 94 µg/min/mL

CC(C)c1ccccc1N1CCN(CCCCCC(=O)N2CCc3ccccc3C2)CC1
Ki [1]: 6 nM
Ki [2]: 3.7 nM
Ki [3]: 1.3 nM

COc1ccccc1N1CCN(CCCCCC(=O)NCc2ccncc2)CC1
Ki [1]: 389 nM
Ki [2]: 19 nM
Ki [3]: 501 nM

CC(C)c1ccccc1N1CCN(CCCCCC(=O)NCc2ccccc2)CC1
Ki [1]: 215 nM
Ki [2]: 139 nM
Ki [3]: 9.2 nM

CSc1ccccc1N1CCN(CCCCCC(=O)NCc2ccncc2)CC1
Ki [1]: 34.8 nM
Ki [2]: 8.2 nM
Ki [3]: 64 nM

O=C(CCCCCN1CCN(c2ccccc2-c2ccccc2)CC1)N1Cc2ccccc2C1
Ki [1]: 8.3 nM
Ki [2]: 124 nM
Ki [3]: 93 nM

COc1ccccc1N1CCN(CCCCCC(=O)NCc2ccc(C#N)cc2)CC1
Ki [1]: 296 nM
Ki [2]: 43 nM
Ki [3]: 311 nM

CC(C)c1ccccc1N1CCN(CCCCCC(=O)NCc2ccncc2)CC1
Ki [1]: 5.1 nM
Ki [2]: 325 nM
Ki [3]: 21 nM

O=C(CCCCCN1CCN(c2ccccc2-c2ccccc2)CC1)NCc1ccccc1
Activity [7]: 62%
Activity [8]: Active
Activity [9]: Active
Activity [10]: inactive
Ki [2]: 161 nM
Ki [3]: 503 nM
EC50 [11]: 4500 nM

N#Cc1ccc(CNC(=O)CCCCCN2CCN(c3ccccc3-c3ccccc3)CC2)cc1
Cmax [12]: 760 ng/mL
Ratio AUC [13]: 0.7
Cmax [14]: 540 ng/g
half-life [4]: 1.15 h
Ki [1]: 0.58 nM
Ki [3]: 142 nM
EC50 [11]: 600 nM
Activity [15]: 82%
half-life [16]: 1.08 h
Vd [17]: 11 L/kg

COc1ccccc1N1CCN(CCCCCC(=O)NCc2ccc(OS(C)(=O)=O)cc2)CC1
Ki [1]: 71 nM
Ki [2]: 29 nM
Ki [3]: 91 nM

CSc1ccccc1N1CCN(CCCCCC(=O)NCc2ccccc2)CC1
Ki [1]: 22 nM
Ki [2]: 12 nM
Ki [3]: 33 nM

CSc1ccccc1N1CCN(CCCCCC(=O)NCc2ccc(OS(C)(=O)=O)cc2)CC1
Ki [1]: 148 nM
Ki [2]: 10.3 nM
Ki [3]: 30 nM

CSc1ccccc1N1CCNCC1
half-life [4]: 1 h
AUC [6]: 85 µg/min/mL
Cmax [18]: 500 ng/g

O=C(CCCCCN1CCN(c2ccccc2-c2ccccc2)CC1)N1CCc2ccccc2C1
Selectivity ratio [19]: 25
Selectivity ratio [20]: 95
Ki [1]: 3.81 nM
Ki [2]: 95 nM
Ki [3]: 362 nM
EC50 [11]: 490 nM
Activity [15]: 89%

O=C(CCCCCN1CCN(c2ccccc2-c2ccccc2)CC1)NCc1ccncc1
Selectivity ratio [19]: 25
Selectivity ratio [20]: 95
Ki [1]: 0.98 nM
Ki [2]: 70 nM
Ki [3]: 185 nM
EC50 [11]: 310 nM
Activity [15]: 87%

COc1ccccc1N1CCN(CCCCCC(=O)N2CCc3ccccc3C2)CC1
Ki [1]: 31 nM
Ki [2]: 40 nM
Ki [3]: 22 nM

NCCc1c[nH]c2ccc(C(N)=O)cc12
Activity [15]: 100%

CC(C)c1ccccc1N1CCN(CCCCCC(=O)NCc2ccc(C#N)cc2)CC1
Ki [1]: 8.6 nM
Ki [2]: 53 nM
Ki [3]: 20 nM

CS(=O)(=O)Oc1ccc(CNC(=O)CCCCCN2CCN(c3ccccc3-c3ccccc3)CC2)cc1
Ki [1]: 5.7 nM
Ki [2]: 106 nM
Ki [3]: 723 nM

CSc1ccccc1N1CCN(CCCCCC(=O)NCc2ccc(C#N)cc2)CC1
Ki [1]: 9 nM
Ki [2]: 94 nM
Ki [3]: 5.3 nM

CC(C)c1ccccc1N1CCN(CCCCCC(=O)NCc2ccc(OS(C)(=O)=O)cc2)CC1
Ki [1]: 76 nM
Ki [2]: 57 nM
Ki [3]: 7.8 nM

CC1CCN(CC[C@H]2CCCN2S(=O)(=O)c2cccc(O)c2)CC1
Kb [21]: 15.8 nM
Kb [22]: 11 nM
Kb [23]: 20.4 nM

CSc1ccccc1N1CCN(CCCCCC(=O)N2Cc3ccccc3C2)CC1
Ki [1]: 42 nM
Ki [2]: 1.07 nM
Ki [3]: 96 nM

CC(C)c1ccccc1N1CCN(CCCCCC(=O)N2Cc3ccccc3C2)CC1
Ki [1]: 54 nM
Ki [2]: 22 nM
Ki [3]: 65 nM

CSc1ccccc1N1CCN(CCCCCC(=O)N2CCc3ccccc3C2)CC1
Ki [1]: 32.9 nM
Ki [2]: 2.04 nM
Ki [3]: 40 nM
